Her2 expr inh = inhibitors of human Her2 kinase expression; HER2 level % of control, % at 10 µM; actives 0.69% (n = 65,000); P04626; SKBR-3 HER2 protein level, AlphaScreen, 18-24 h; hits give low values; AID 645;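 active = HER2 level under 5% of the carrier-only control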;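 also: lower value means stronger loss of Her2 protein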
tolC growth inh = growth inhibitors of E. coli BW25113 tolC mutant. actives 2.2% (n = 65,000). OD615. AID 573. growth inhibition, % at 10 µM (by protocol);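 active = growth inhibition at or above a cutoff equal to the mean over every tested compound plus 3 SD, cut at about 60% in these data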;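 also: growth measured after 20 h incubation at 37 °C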
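Test system – E. coli BW25113 ΔtolC::kan, tolC deletion mutant strain · Detection – OD at 615 nm · Buffer or medium – LB with kanamycin 50 µg/mL · Times – 20 h compound exposure of bacteria at 37 °C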
Ecoli WT expand = E. coli BW25113 growth inhibition, expanded screen; AID 710; OD600 absorbance; actives 0.15% (n = 98,000); growth inhibition, % at 100 µM;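 active = growth inhibition above about 50% at one test dose, limit read from the data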;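 also: growth measured after 20 h incubation at 37 °C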
PostGolgi ctrl = inhibits growth of the yeast control strain; AID 738; efflux-deficient yeast background strain, growth absorbance A615, 16 h; inhibition, % at 10 µM; actives 5% (n = 98,000)
PostGolgi yeast = growth inhibition of a yeast mutant, post-Golgi transport screen; post-Golgi transport phenotypic cell assay; inhibition, % at 10 µM; actives 0.9% (n = 98,000); AID 739;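 also: yeast cells grown in 1536-well plates; yeast grown about 18 h at 30C before absorbance read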
Large screens that a line does not name were inactive. Rows were chosen to be rich in hits. Some 6.6% of all compounds tested hit in one or more screens of this group. Rule as the data show it, unless noted: active = inhibition above about 30%; inactive = the rest.

CCn1cc(C(=O)O)c(=O)c2cc(OC)ccc21	tolC growth inh 97
CCOC(=O)Cn1c(-c2cccnc2Cl)nc2cc(C)c(C)cc21	none (no result: Her2 expr inh, tolC growth inh)
CCOC(=O)c1cc2c(C)n(-c3ccc(C)cc3)c(C)c2ccc1=O	none (no result: Her2 expr inh, tolC growth inh)
Cc1ccc(-c2nnc3n2CCCCC3)cc1	none (no result: Her2 expr inh, tolC growth inh)
COc1cc(NS(=O)(=O)c2ccc(NC(=O)NC3CCCCC3)cc2)nc(OC)n1	none
Cc1ccnc(Nc2nc(-c3c(C)nc4sccn34)cs2)c1	none
O=C(c1ccc2c(=O)n(-c3ccccc3)c(=O)[nH]c2c1)N1CCCCC1	none
c1ccc(Cn2c(-c3cccs3)nc3nc4ccccc4nc32)cc1	none
COc1cc(/C=c2\sc3n(c2=O)C(c2ccccc2)C(c2ccccc2)=NN=3)ccc1O (configuration not stated)	PostGolgi ctrl 33 (no result: Her2 expr inh, tolC growth inh)
COCCn1c(=O)[nH]c2cc(C(=O)NCCc3ccc(OC)c(OC)c3)ccc2c1=O	PostGolgi ctrl 34.0
COC(=O)c1nnn(-c2nonc2N)c1CSc1ccccn1	none
O=C1CC(c2ccc(Cl)c(Cl)c2)CC(O)=C1C=NCCN1CCNCC1 (configuration not stated)	PostGolgi ctrl 37.1
O=S1(=O)CCC(SCc2nc3sccn3c2Br)C1 (configuration not stated)	none
COc1ccc(OC)c2c1sc(=NC(=O)c1cccc(N3C(=O)CCC3=O)c1)n2C	PostGolgi ctrl 31 (no result: Her2 expr inh, tolC growth inh)
CC1=C(C(=O)OC2CCCCCC2)C(c2ccc(C)o2)C2=C(CCCC2=O)N1 (configuration not stated)	tolC growth inh 100
CC(=O)c1cccc(S(=O)(=O)N(CCCO)Cc2cc3ccc(C)cc3[nH]c2=O)c1	none
CCN(CC(O)Cn1c2ccccc2c2ccccc21)S(=O)(=O)c1ccc(C)cc1 (configuration not stated)	PostGolgi ctrl 55 (no result: Her2 expr inh, tolC growth inh)
Cc1ccc(S(=O)(=O)N2CCOCC2)cc1C(=O)OCC(=O)Nc1ccc2c(c1)OCO2	none (no result: Her2 expr inh, tolC growth inh)
Cc1ccc(Nc2nnns2)cc1C	none
CCc1ccc(OCC(O)CN2CCN(c3ccccc3)CC2)cc1 (configuration not stated)	PostGolgi ctrl 33
CCC1CCc2c(c3ccccc3[nH]c2=O)O1 (configuration not stated)	PostGolgi ctrl 30 (no result: Her2 expr inh, tolC growth inh)
Cc1ccc(CNC(=O)c2ccc([N+](=O)[O-])o2)cc1	none (no result: Her2 expr inh, tolC growth inh)
N#Cc1c(SCC(=O)O)nc(N2CCCCC2)c2c1CCCC2	none
CCS(=O)(=O)CCSc1nc2ccccc2s1	none
Cc1ccc(S(=O)(=O)N2CCCC2C(=O)OCc2ccco2)cc1 (configuration not stated)	none
CC1CCN(S(=O)(=O)c2ccc3c(c2)C(=NO)c2cc(S(=O)(=O)N4CCC(C)CC4)ccc2-3)CC1	none (no result: Her2 expr inh, tolC growth inh)
N#CC1=C(c2ccccc2)/C(=C/c2ccccc2)OC1=O	PostGolgi ctrl 51 (no result: Her2 expr inh, tolC growth inh)
Cc1cc(C(C)(C)C)oc1C(=O)N(CC(=O)NC1CCCC1)Cc1ccc(F)cc1	none (no result: Her2 expr inh, tolC growth inh)
CCSc1nnc(NC(=O)c2cc(C)on2)s1	PostGolgi ctrl 33
Cc1onc(-c2ccccc2)c1-c1nc2ccccc2c(=O)o1	PostGolgi ctrl 32.3 (no result: Her2 expr inh, tolC growth inh)
O=c1cc(CSc2ccc(S(=O)(=O)N3CCCCC3)cn2)nc2sccn12	PostGolgi ctrl 73.4, PostGolgi yeast 78.9
Cc1ccc2[nH]c3c(N4CCN(Cc5ccccc5)CC4)ncnc3c2c1	none
Cc1nn2c(-c3ccc(Cl)cc3Cl)nnc2s1	PostGolgi ctrl 34
Cc1cc2oc(=O)cc(COC(=O)c3cccc(N(C)C)c3)c2cc1C	none (no result: Ecoli WT expand, PostGolgi ctrl, PostGolgi yeast)
CCc1nnc(NC(=O)CN2CCN(c3nc(-c4ccccc4)cs3)CC2)s1	PostGolgi ctrl 42
CC(C)(C)c1cc(C(F)(F)F)nc(SCCCNC(=O)c2ccco2)n1	tolC growth inh 100.0
COc1ccc(OC)c2c1sc(=NC(=O)C(C)(C)C)n2C	none
CCc1ccc(NC(=O)C2(c3ccccc3)CC2(Cl)Cl)cc1 (configuration not stated)	PostGolgi ctrl 31 (no result: Her2 expr inh, tolC growth inh)
Cc1[nH]nc2c1C1(CCN(Cc3ccccc3)CC1)C(C#N)=C(N)O2	none
Cc1cccc(NCN2C(=O)C3C4C=CC(C4)C3C2=O)c1 (configuration not stated)	PostGolgi ctrl 33 (no result: Her2 expr inh, tolC growth inh)
COc1ccc(OCCCC(=O)Nc2cc([N+](=O)[O-])ccc2C)cc1	none (no result: Her2 expr inh, tolC growth inh)
Cc1oc2c(CN3CCOCC3)c(O)ccc2c(=O)c1-c1ccc(Br)cc1	tolC growth inh 99
Cc1nc(NC2=NCN(Cc3ccc4c(c3)OCO4)CN2)nc2ccccc12	none (no result: Ecoli WT expand, PostGolgi ctrl, PostGolgi yeast)
O=C(Cc1ccccc1)Nc1ccc(NC(=O)C2CC2)nc1	PostGolgi ctrl 39.2
CCSc1nc(C)cc(C)c1S(=O)(=O)c1ccccc1C	PostGolgi ctrl 31 (no result: Her2 expr inh, tolC growth inh)
c1cc(-c2nnc3n2CCCCC3)ccn1	none
CCCc1nc(SCC(=O)N2CCc3ccccc32)c2c(C)c(C)sc2n1	none (no result: Her2 expr inh, tolC growth inh)
CCOC(=O)C(NC(C)=O)(Nc1ccc(S(=O)(=O)Nc2onc(C)c2C)cc1)C(F)(F)F (configuration not stated)	PostGolgi yeast 35
Nc1ccc2nc(-c3ccc(Cl)cc3)[nH]c2c1	none
O=C(Oc1ccccc1)c1cc2ccccc2o1	tolC growth inh 71.0
CC(=O)NC12CC3CC(C1)CC(C(=O)OCC(=O)Nc1ncc(Cl)cc1Cl)(C3)C2	none
CCOC(=O)C1CCN(C(c2cccc(OC)c2)c2sc3nc(C)nn3c2O)CC1 (configuration not stated)	none
CCCCC(CC)C(=O)Nc1ccccc1C#N (configuration not stated)	none
Cc1nc2ccc(S(=O)(=O)NCC(=O)N3CCN(c4ccccc4)CC3)cc2s1	none
O=C(N/N=C/c1ccc2c(c1)OCO2)C1COc2ccccc2O1 (configuration not stated)	none (no result: Her2 expr inh, tolC growth inh)
Cc1cccc(NC(=O)C2(c3ccccc3)CC2(Cl)Cl)c1 (configuration not stated)	PostGolgi ctrl 35 (no result: Her2 expr inh, tolC growth inh)
COc1ccc(Nc2nc3ccccc3nc2NS(=O)(=O)c2cccs2)cc1	PostGolgi ctrl 35.5 (no result: Her2 expr inh, tolC growth inh)
CC(C)(C)C(=O)NC(=C(Cl)Cl)P(=O)(O)O	none
COc1ccccc1NC(=O)NCCN1C(=O)C2C3C=CC(C3)C2C1=O (configuration not stated)	PostGolgi ctrl 42
CCn1c(SCC(=O)NCc2ccccc2)nc2c(c1=O)SC(C)C2 (configuration not stated)	none (no result: Her2 expr inh, tolC growth inh)
Cc1cc(NCCCn2ccnc2)n2ncc(-c3ccc(Cl)cc3)c2n1	PostGolgi ctrl 47 (no result: Her2 expr inh, tolC growth inh)
O=Nc1c2nc3ccccc3n(O)c-2c2ccccc12	tolC growth inh 87
CS(=O)(=O)N(Cc1nnc(-c2cccs2)o1)c1ccc(Cl)cc1F	none
c1coc(-c2nn3c(Cn4nnc5ccccc54)nnc3s2)c1	none
O=[N+]([O-])c1cc(S(=O)(=O)C(F)(F)F)ccc1Sc1nc2ccccc2s1	PostGolgi ctrl 92, PostGolgi yeast 41 (no result: Her2 expr inh, tolC growth inh)
CCC(Oc1ccccc1)C(=O)Nc1ccc(S(=O)(=O)Nc2cnc3ccccc3n2)cc1 (configuration not stated)	none (no result: Her2 expr inh, tolC growth inh)
COCCNC(=O)c1cc2oc3ccccc3c2n1C	none (no result: Her2 expr inh, tolC growth inh)
Cc1[nH]c2c(Br)cccc2c1[C@H]1[C@@H](CC#N)C1(C)C	PostGolgi ctrl 39 (no result: Her2 expr inh, tolC growth inh)

High-throughput results: PubChem, SRMLSC
